Test results published in publication PMC12690603 (Chemical Science, 2025).
Non-standard residues stand in square brackets, D forms with d. No end group written: not given here. βAla = NCCC(=O)O

Legend:
Assay type in all cases: biochemical
[1] = biological target: T1, human SETD7 (Homo sapiens, UniProt Q8WTS6); assay: SETD7-catalysed methylation of H3 peptides, conversion by MALDI-TOF MS; settings: SAM 30 µM; for methylation by SETD7 (conversion to methylated product): 13-mer peptide 10 µM, MALDI-TOF MS; for methylation by SETD7 in time-course: within 30 min
T1 sequence (Q8WTS6 1-366): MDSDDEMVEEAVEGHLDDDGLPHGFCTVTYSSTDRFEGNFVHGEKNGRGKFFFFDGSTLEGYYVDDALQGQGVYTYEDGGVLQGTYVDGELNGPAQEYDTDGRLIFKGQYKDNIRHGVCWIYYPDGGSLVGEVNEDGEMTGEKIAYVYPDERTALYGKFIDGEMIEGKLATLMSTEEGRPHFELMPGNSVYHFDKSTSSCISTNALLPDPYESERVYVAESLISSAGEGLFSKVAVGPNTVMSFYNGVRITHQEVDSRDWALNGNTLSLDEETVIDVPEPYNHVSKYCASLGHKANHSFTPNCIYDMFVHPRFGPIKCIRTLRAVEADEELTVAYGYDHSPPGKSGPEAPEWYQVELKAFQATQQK
In short: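 Recombinant human SETD7 (100 nM, 500 nM or 1 µM) was incubated with stapled or linear H3 peptide (10 µM) and SAM (30 µM) in 50 mM HEPES, 0.1 mM EDTA, 1 mM DTT, pH 8, at 37 °C with shaking at 750 rpm. Reactions were quenched with 10% (v/v) TFA at set times. Methylation (+14 Da) was measured by MALDI-TOF MS. % conversion came from peak areas. n = 2, standard deviations.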

[2] = biological target: T1, human SETD7; assay: Steady-state kinetics of SETD7-catalysed methylation; settings: for K m / k cat: peptide 1–150 µM, SETD7 50–300 nM, 10 or 20 min, MALDI-TOF MS, mean ± SD, SD; for K m / k cat / k cat/Km: SAM 30 µM, 37 °C, n = 3; for fold increase of kcat/Km compared to linear H3K4 (1): steady-state kinetics, relative to peptide 1; for k cat/Km: steady-state
In short: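 Recombinant human SETD7 (50–300 nM) added to start reactions containing H3 peptide (1–150 µM series) and SAM (30 µM). Incubated at 37 °C for 10 or 20 min with shaking, then quenched. MALDI-TOF MS was the read-out, with % methylation from integrated […] peak areas. Three independent experiments, SD. kcat/Km values were compared with the linear H3K4 reference peptide.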

[3] = tested on: human SETD1A; assay: SETD1A-catalysed methylation of 21-mer H3 peptides; settings: 21-mer peptide 2 µM, SETD1A 1 µM, SAM 100 µM, pH 8.6, 37 °C, 3 h, n = 2
[4] = SETD7 500 nM, 50 mM HEPES, 0.1 mM EDTA, 1 mM DTT, pH 8.0, 37 °C, 1 h, n = 2
[5] = SETD7 100 nM, peptide 10 µM, 37 °C, n = 2

methylation by SETD7 (conversion to methylated product) ([1]; SETD7 100 nM, 37 °C, 1 h) [%] | K m [2] [µM] | k cat [2] [s⁻¹] | fold increase of kcat/Km compared to linear H3K4 (1) [2] [fold] | k cat/Km [2] [M⁻¹ s⁻¹] | methylation by SETD7 (conversion to methylated product) ([1]; SETD7 1 µM, 37 °C, 3 h) [%] | Substance | further results
~48 | 17.7 ± 3.15 | 0.0495 ± 0.00317 | 12 | 2830 | – | [βAla]RTKQEARKSTGG (also: sidechain bridge or staple (positions not given here)) [Peptide 11] | –
– | – | – | – | – | ~11 | GRTKQTERKSTGG (also: sidechain bridge or staple (positions not given here)) [Peptide 15] | –
– | – | – | – | – | ~40 | GRTKQEARKSTGG [Peptide 16] | –
– | – | – | – | – | ~91 | GGRTKQEARKSTGG (also: sidechain bridge or staple (positions not given here)) [Peptide 13] | –
– | – | – | – | – | < 5 | GRTKETARKSTGG (also: sidechain bridge or staple (positions not given here)) [Peptide 14] | –

Continued, substance first:

Substance | methylation by SETD7 (conversion to methylated product) ([1]; SETD7 100 nM, 37 °C, 1 h) [%] | K m [2] [µM] | k cat [2] [s⁻¹] | fold increase of kcat/Km compared to linear H3K4 (1) [2] [fold] | k cat/Km [2] [M⁻¹ s⁻¹] | methylation by SETD7 (conversion to methylated product) ([1]; SETD7 1 µM, 37 °C, 3 h) [%] | further results
ARTKQEARKSTGG (also: sidechain bridge or staple (positions not given here)) [Peptide 4] | – | – | – | – | – | – | methylation by SETD7 (conversion to methylated product) [1, 4]: ~63%
RTKQEARKSTGG (also: sidechain bridge or staple (positions not given here)) [Peptide 12] | – | – | – | – | – | ~75 | –
ARTKQTARKSTGG [Peptide 1, reference compound] | – | 61.6 ± 12.6 | 0.014 ± 0.0013 | – | 233 | – | methylation/turnover in time-course at low enzyme concentration (in words) ([1]; SETD7 100 nM, peptide 10 µM, 37 °C, time-course): lack of H3K4 (1) methylation; methylation by SETD7 (conversion to methylated product) [1, 4]: ~56%
FRTKQEARKSTGG (also: sidechain bridge or staple (positions not given here)) [Peptide 9] | ~62 | 34.6 ± 9.78 | 0.0493 ± 0.00517 | 6 | 1430 | – | –
ARTKQDARKSTGG (also: sidechain bridge or staple (positions not given here)) [Peptide 5] | ~10 | 12.5 ± 2.77 | 0.031 ± 0.00233 | 10 | 2500 | – | methylation by SETD7 (conversion to methylated product) [1, 4]: fully converted to methylated product
CRTKQCARKSTGG (also: sidechain bridge or staple (positions not given here)) [Peptide 2] | – | – | – | – | – | ~86 | –
GRTKQEARKSTGG (also: sidechain bridge or staple (positions not given here)) [Peptide 7] | ~96 | 1.84 ± 0.27 | 0.046 ± 0.00283 | 110 | 25000 | – | methylation by SETD7 in time-course [1, 5]: ~90%
AzaRTKQPraARKSTGG (sidechain bridge or staple) [Peptide 3] | – | 36.2 ± 7.54 | 0.0598 ± 0.0065 | 7 | 1650 | ~95 | –
VRTKQEARKSTGG (also: sidechain bridge or staple (positions not given here)) [Peptide 8] | ~64 | 34.1 ± 7.76 | 0.0423 ± 0.00433 | 5 | 1230 | – | –
D-ARTKQEARKSTGG (sidechain bridge or staple) [Peptide 6] | ~89 | 10.4 ± 1.88 | 0.23 ± 0.014 | 97 | 22200 | – | methylation by SETD7 in time-course [1, 5]: ~90%
21-mer H3K4: longer linear H3K4 substrate peptide, residues 1–21 [reference compound] | – | – | – | – | – | – | methylation by SETD7 ([1]; 21-mer peptide (residues 1–21) 10 µM, SETD7 500 nM, 37 °C, 3 h, n = 2): ~88%; dimethylated product by SETD1A [3]: ~9%
